The source of these data is PMC3158671 (Carbohydrate Research, 2011).

For experiment [1], the target named is T1, human lysosomal β-galactosidase (Homo sapiens, UniProt P16278).
T1 sequence (P16278 29-677): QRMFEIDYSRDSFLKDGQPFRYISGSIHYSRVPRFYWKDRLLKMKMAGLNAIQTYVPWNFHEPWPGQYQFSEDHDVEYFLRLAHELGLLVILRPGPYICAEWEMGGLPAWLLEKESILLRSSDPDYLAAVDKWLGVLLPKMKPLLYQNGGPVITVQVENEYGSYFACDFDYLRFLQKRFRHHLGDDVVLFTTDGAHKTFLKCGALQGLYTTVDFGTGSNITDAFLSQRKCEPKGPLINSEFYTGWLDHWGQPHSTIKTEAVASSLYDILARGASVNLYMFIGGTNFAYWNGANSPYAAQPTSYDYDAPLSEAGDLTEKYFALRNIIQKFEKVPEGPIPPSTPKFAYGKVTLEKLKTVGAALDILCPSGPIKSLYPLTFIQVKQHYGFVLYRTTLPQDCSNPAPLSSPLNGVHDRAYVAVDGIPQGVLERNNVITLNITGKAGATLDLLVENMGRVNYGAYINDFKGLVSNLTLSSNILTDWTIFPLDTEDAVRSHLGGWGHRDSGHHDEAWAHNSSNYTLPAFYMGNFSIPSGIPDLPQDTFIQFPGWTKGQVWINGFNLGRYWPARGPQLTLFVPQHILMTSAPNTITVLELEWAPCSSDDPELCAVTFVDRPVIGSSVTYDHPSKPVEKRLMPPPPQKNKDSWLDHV
As to the kind of experiment: Human lysosomal β-galactosidase inhibition. The format is biochemical.

Experiment [2] concerns the target T2, β-galactosidase p.Arg483Pro mutation (Felis catus, UniProt O19015, R483P).
T2 sequence (O19015 30-669 R483P): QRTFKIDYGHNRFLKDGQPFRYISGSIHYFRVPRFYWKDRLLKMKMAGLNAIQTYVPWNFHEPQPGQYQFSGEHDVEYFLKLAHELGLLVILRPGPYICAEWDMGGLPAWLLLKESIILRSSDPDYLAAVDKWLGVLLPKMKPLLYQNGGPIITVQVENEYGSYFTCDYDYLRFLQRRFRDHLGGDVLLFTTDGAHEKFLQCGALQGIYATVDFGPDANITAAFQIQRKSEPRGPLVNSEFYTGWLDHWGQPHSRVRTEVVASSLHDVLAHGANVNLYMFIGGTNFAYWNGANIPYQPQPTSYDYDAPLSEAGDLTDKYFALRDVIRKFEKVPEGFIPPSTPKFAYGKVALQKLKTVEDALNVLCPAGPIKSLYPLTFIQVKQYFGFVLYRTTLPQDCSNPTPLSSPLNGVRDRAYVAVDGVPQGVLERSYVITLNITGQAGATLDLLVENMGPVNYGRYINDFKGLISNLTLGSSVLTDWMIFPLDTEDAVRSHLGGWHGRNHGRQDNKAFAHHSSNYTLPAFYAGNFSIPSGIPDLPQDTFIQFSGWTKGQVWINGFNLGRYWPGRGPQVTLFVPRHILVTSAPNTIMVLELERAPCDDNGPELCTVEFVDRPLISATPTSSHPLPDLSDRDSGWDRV
Briefly: Intracellular β-galactosidase activity in GM1 gangliosidosis feline fibroblasts. The format is cell-based, cat. Particulars: 5 days; for maximal increase of intracellular β-galactosidase activity: relative to DMSO treated cells. The essentials: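 GM1 gangliosidosis fibroblasts from an affected cat (β-galactosidase p.Arg483Pro) treated 5 days with escalating doses of test compound dissolved in DMSO. Cells lysed; intracellular β-galactosidase measured with fluorogenic 4-methylumbelliferyl β-D-galactopyranoside, β-N-acetylhexosaminidase also measured with MU substrate. Activity normalized to DMSO-treated cells.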

The target of experiment [3] is T3, β-glucosidase/β-galactosidase from Agrobacterium sp. (Agrobacterium sp., UniProt P12614).
T3 sequence (P12614 1-459): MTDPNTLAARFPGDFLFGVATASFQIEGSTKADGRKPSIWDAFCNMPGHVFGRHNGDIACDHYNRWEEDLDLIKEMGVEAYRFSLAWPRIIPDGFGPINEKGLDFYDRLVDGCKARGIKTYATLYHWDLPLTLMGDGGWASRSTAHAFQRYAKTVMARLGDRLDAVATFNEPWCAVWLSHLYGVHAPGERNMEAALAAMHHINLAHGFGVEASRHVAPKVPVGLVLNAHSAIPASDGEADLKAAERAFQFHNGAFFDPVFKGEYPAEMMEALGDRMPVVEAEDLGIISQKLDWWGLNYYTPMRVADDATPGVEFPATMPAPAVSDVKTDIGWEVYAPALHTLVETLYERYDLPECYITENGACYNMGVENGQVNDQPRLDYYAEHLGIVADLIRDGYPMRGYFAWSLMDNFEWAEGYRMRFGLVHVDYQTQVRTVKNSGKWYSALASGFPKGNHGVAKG
As to the kind of experiment: Agrobacterium sp. β-galactosidase/-glucosidase inhibition. The format is biochemical.

The target in experiment [4] is α-galactosidase from green coffee beans (Coffea arabica, UniProt Q42656). Briefly: Green coffee bean α-galactosidase inhibition. The experiment is classed as biochemical.
α-galactosidase from green coffee beans, sequence (Q42656 16-378): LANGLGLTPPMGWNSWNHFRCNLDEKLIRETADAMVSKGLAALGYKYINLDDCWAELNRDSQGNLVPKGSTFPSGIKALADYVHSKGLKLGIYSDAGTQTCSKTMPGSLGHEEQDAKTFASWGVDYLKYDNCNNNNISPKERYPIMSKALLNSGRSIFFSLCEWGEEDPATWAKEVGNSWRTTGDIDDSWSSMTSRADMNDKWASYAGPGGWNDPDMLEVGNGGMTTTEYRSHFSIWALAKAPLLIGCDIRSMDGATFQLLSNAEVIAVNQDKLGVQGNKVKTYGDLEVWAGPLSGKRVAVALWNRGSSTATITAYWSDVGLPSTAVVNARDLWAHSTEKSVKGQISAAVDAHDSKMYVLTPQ
The target of experiment [5] is β-galactosidase from E. coli (Escherichia coli, UniProt P00722). As to the kind of experiment: E. coli β-galactosidase inhibition. The format is biochemical.
β-galactosidase from E. coli, sequence (P00722 2-1024 limits assumed): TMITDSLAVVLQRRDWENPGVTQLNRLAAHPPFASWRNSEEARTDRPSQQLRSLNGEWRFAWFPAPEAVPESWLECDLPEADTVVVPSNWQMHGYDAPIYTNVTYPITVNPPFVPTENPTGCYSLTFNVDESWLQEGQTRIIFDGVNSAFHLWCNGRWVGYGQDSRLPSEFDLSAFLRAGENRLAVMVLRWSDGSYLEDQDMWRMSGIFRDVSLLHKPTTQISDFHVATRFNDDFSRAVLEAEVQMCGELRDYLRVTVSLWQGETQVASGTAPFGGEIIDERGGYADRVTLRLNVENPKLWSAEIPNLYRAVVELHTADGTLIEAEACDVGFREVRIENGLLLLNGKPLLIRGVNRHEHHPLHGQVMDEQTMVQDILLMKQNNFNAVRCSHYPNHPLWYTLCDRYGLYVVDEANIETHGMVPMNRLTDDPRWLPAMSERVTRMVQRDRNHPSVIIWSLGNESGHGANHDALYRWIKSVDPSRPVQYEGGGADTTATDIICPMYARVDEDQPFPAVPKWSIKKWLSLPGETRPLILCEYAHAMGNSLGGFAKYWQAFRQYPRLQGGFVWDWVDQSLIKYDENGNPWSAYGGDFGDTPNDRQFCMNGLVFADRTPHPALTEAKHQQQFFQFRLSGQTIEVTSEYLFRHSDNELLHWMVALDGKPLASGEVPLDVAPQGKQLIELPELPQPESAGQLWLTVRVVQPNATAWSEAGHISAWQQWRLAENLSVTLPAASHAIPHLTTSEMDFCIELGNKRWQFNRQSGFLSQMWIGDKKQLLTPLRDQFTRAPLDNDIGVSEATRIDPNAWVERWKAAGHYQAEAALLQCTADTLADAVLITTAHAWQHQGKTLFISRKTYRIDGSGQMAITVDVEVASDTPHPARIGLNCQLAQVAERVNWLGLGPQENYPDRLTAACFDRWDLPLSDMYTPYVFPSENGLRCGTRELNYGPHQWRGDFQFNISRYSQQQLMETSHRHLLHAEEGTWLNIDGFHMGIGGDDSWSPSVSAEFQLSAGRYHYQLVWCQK

In general, IC50 refers to the concentration at which inhibition is half-maximal. For orientation: Ki means the dissociation constant of the complex between target and ligand, obtained from inhibition or displacement. A high value points to a looser hold on the target. The molecule `CN(C)c1cccc2c(S(=O)(=O)NCCCCCCNC(=O)CCCCCN3C[C@H](O)[C@@H](O)[C@@H](O)[C@H]3CO)cccc12` [Compound 8, N-(Dansylamino)hexylaminocarbonylpentyl-1,5-dideoxy-1,5-imino-D-galactitol] showed an IC50 in experiment [1] of 6200 nM. Besides, in experiment [2], the “concentration at maximal increase of intracellular β-galactosidase activity” value (“concentration at maximal increase” below) stood at 258 µM, the “range of β-galactosidase activity enhancement” value is given as “large range over which it enhanced β-galactosidase activity” and the “maximal increase of intracellular β-galactosidase activity” value worked out at 1.7 fold. For the same molecule, affinity in experiment [3] was put at a Ki of 450 nM.

Consider `CN(C)c1cccc2c(S(=O)(=O)NCCCCCCN(CCCCCCNS(=O)(=O)c3cccc4c(N(C)C)cccc34)C(=O)CCCCCN3C[C@H](O)[C@@H](O)[C@@H](O)[C@H]3CO)cccc12` [Compound 9, N-Bis(dansylaminohexyl)aminocarbonylpentyl-1,5-dideoxy-1,5-imino-D-galactitol], for which the Ki was 2600 nM in experiment [4], 630 nM in experiment [3] and 290 nM in experiment [5]. In addition, the midpoint of inhibition in experiment [1], the IC50, lay at 850 nM. Also, the “concentration at maximal increase” value in experiment [2] was 2.1 µM. In addition, the “maximal increase of intracellular β-galactosidase activity” value in experiment [2] came to 1.5 fold.

With `CN(C)c1cccc2c(S(=O)(=O)NCCCCCCN(CCCCCCNS(=O)(=O)c3cccc4c(N(C)C)cccc34)CCCCCCN3C[C@H](O)[C@@H](O)[C@@H](O)[C@H]3CO)cccc12` [Compound 13, N-Bis(dansylaminohexyl)aminohexyl-1,5-dideoxy-1,5-imino-D-galactitol], the Ki was determined as 530 nM in experiment [4], 230 nM in experiment [3] and 120 nM in experiment [5]. Besides, 2700 nM corresponded to half-maximal inhibition in experiment [1] (IC50). The “concentration at maximal increase” value in experiment [2] turned out to be 3.0 µM. In addition, the “maximal increase of intracellular β-galactosidase activity” value in experiment [2] stood at 1.8 fold.

As for `CCCCCCCC(=O)N(CCCCCCNS(=O)(=O)c1cccc2c(N(C)C)cccc12)CCCCCCN1C[C@H](O)[C@@H](O)[C@@H](O)[C@H]1CO` [Compound 15, N-[(Dansylaminohexyl)-N-octanoylamino]hexyl-1,5-dideoxy-1,5-imino-D-galactitol], the Ki in experiment [4] came out at 200 nM; in experiment [3], 28 nM; in experiment [5], 47 nM. For the same molecule, the IC50 in experiment [1] came out at 1800 nM.
